Only some compounds are listed: those with a hit (about 1.9% of all), similar ones and a draw of the others.
TbMetRS inhib: T. brucei MetRS inhibitors, primary screen, biochemical, luminescence; methionyl-tRNA synthetase (Trypanosoma brucei brucei); purified T. brucei MetRS, ATP depletion, Kinase-Glo luminescence; inhibition, % at 11.9 µM; 0.4% of 360,000 active; AID 624268, 2012;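 active = inhibition above a per-plate cutoff of the control wells' mean inhibition plus 3 SD, cut at about 5.5% in these data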;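 note: 0% = DMSO wells median and 100% = median of wells with control inhibitor compound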
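System: purified T. brucei MetRS enzyme / Detection: Kinase-Glo luciferase luminescence reporting remaining unconsumed ATP / Medium: HEPES buffer with MgCl2, KCl, DTT, spermine, BSA, pyrophosphatase / Replication: singlicate, one well per compound / Evaluation: percent inhibition relative to median high and low control wells / Schedule: 2 h aminoacylation at 25 °C after 15 min preincubation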
NadD block: inhibitors of S. aureus NadD, primary screen, biochemical, colorimetric, uHTS; purified NadD enzyme, colorimetric absorbance read-out; inhibition, % at 20 µM; 0.78% of 360,000 active; AID 602399, 2012; in the data active = inhibition above about 26%
Rce1 inhib: yeast Rce1p protease inhibitors, primary screen, biochemical, fluorescence, cell-free homogeneous; AID 2563, 2010; calls only; 0.27% of 290,000 active; CAAX prenyl protease 2 (Saccharomyces cerevisiae (strain ATCC 204508 / S288c)), Q03530; yeast membranes, quenched prenylated peptide cleavage fluorescence;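 active = fall in fluorescence gain of 50% or more versus controls, with final raw signal at or below 3038400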;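 note: plate controls were neutral control wells for no effect and wells lacking membranes for full effect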
HCV core dimer: inhibitors of HCV core protein dimerization, primary screen, biochemical, TR-FRET, high-throughput. TR-FRET GST/Flag-core106 dimerization, 1536-well. inhibition, % at 5 µM. 0.33% of 300,000 active. AID 1899, 2009;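 active = inhibition above the mean of all tested compounds plus 3 SD, set per screening campaign, cut at about 45% in these data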
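Assay system: GST-tagged and Flag-tagged HCV core protein residues 1-106 / Times: compound-protein-antibody incubation 4 h at 22.5 °C / Signal: time-resolved FRET, ex 340 nm, em 617 and 671 nm / Evaluation: % inhibition based on acceptor/donor emission ratio / Benchmarks: wells lacking GST-core106 and wells with excess unlabelled core106 / Repeats: singlicate, one well per compound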
Pemphigus Ab inh: inhibitors of pemphigus antibody binding to DSG3, primary screen, biochemical, bead-based, flow cytometry, scFv-GFP | DSG3-coupled beads, scFv-anti-DSG3-GFP binding; active compounds read low | binding (percent of control), % at 10 µM | 0.48% of 310,000 active;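 active = binding more than 3 SD below its plate's average and above zero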;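 note: hits lower antibody fragment binding to DSG3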
Active calls of the source: *; i = inactive; · = no result shown; + = active, no number.

SMILES	TbMetRS inhib	NadD block	Rce1 inhib	HCV core dimer	Pemphigus Ab inh
CSC(=NCc1cccnc1)NS(=O)(=O)c1cccs1	0	7	i	-3	103
CCOc1ccc2[nH]cc(S(=O)(=O)c3ccc(F)cc3)c(=O)c2c1	1	2	i	-1	102
O=C(CCCN1C(=O)c2cccc3cccc(c23)C1=O)N1CCN(c2ccccc2)CC1	-1	8	i	4	47*
CSc1sc(C(=O)NCC2CC2)c(-c2cccs2)c1C#N	0	-4	i	4	92
Cc1cc(CC(C)C)n(-c2nc3ccccc3c(=O)n2OCC(=O)N(C)C)n1	-1	3	i	-2	109
O=C1C2C3CCCC3=C3CCCC3C2C(=O)N1c1cccc(Cl)c1 (configuration not stated)	0	-3	i	31	140
CCOc1ccc(C(C)=O)cc1CSc1nnc(-c2ccoc2C)n1N	0	8	i	46*	·
COc1ccc(CNC(=O)c2ccc(Cl)c(NC3=NC4CS(=O)(=O)CC4S3)c2)cc1 (configuration not stated)	-1	-4	i	-3	68*
Cc1ccc(OCC(=O)Nc2cc(S(=O)(=O)N3CCCCC3)ccc2N2CCN(C)CC2)c(C)c1	0	-1	i	1	110
N#Cc1ccccc1CSc1nc2ccc(NC(=O)c3ccccc3C(=O)O)cc2s1	0	8	·	47*	102
O=C1c2ccccc2NC(c2cccc(F)c2)N1Cc1ccco1 (configuration not stated)	0	-2	i	6	99
O=[N+]([O-])c1ccccc1C=CC=NN=Cc1ccccc1O	0	7	·	·	-3.9*
CC(=O)c1cccc(NC(=O)Nc2cc3sccc3n2C)c1	·	·	i	51*	·
CCOC(=O)c1nnn(-c2nonc2-n2cccc2)c1C	-1	4	i	7	113
COc1ccc(C2c3c(ncn(CCCO)c3=N)Oc3ccc4ccccc4c32)cc1OC (configuration not stated)	0	-2	i	-2	110
COC(=O)c1ccc2nc(C3CCCCC3)c(Cc3ccc(C)cc3)n2c1	-1	2	·	·	·
CCc1noc(C)c1C(=O)NNC(=O)c1ccccc1F	-1	-1	·	-1	93
CCNC(=O)COc1cccc(C(=O)NCc2ccccc2)c1	1	-1	i	8	101
Cc1ccc(-n2nnnc2SCC(=O)Nc2ccc3c(c2)COC3=O)cc1C	1	5	i	49*	109
Cc1cc(=O)oc2cc(OCC(=O)OCC(=O)Nc3ccccc3Br)ccc12	2	-2	i	4	71*
Cc1ccc(S(=O)(=O)Nc2ccc(C(=O)NCCCn3ccnc3)cc2)cc1[N+](=O)[O-]	0	6	·	·	101
O=c1cc2oc3cc(O)c(O)cc3c(-c3ccccc3O)c-2cc1O	1	46*	·	·	74*
Cc1cc(-c2nn(-c3ccccc3)cc2/C=C2\SC(N)=NC2=O)ccc1OC(C)C	0	35*	i	-8	84
C/C(=N\Nc1ccc(F)cc1F)c1ccc(N2CCOCC2)cc1	0	9	i	-2	94
O=S(=O)(c1ccc(-c2csc(Nc3ccc(F)cc3)n2)cc1)N1CCCC1	-1	8	+	6	98
SMILES	TbMetRS inhib	NadD block	Rce1 inhib	HCV core dimer	Pemphigus Ab inh
N#Cc1cc([N+](=O)[O-])ccc1Oc1cccc(/C=N/NC(=O)c2cccc(Cl)c2)c1	0	18	i	50*	96
CCN(c1ccc(OC)cc1)S(=O)(=O)c1nnc(NC(=O)COc2ccc(C)cc2)s1	-1	18	i	56*	98
Cc1ccc(N/N=C2\CCS(=O)(=O)c3sccc32)cc1	-1	-9	i	-3	104
CCN(CC)C(=O)CSC1=N/C(=C/c2ccco2)C(=O)N1c1ccc(OC)c(Cl)c1	0	20	i	51*	98
Cc1cc(C)c(C(N)=O)c(SCC(=O)c2cc(C)c(C)cc2C)n1	1	0	i	-5	95
O=C1C=C(c2ccccc2)CC(c2cccs2)C1n1cnc([N+](=O)[O-])c1 (configuration not stated)	-1	3	i	47*	95

Compound activity (PubChem BioAssay)
